Measurements as given in ChEMBL document CHEMBL3808358, “Rational Design of Small Peptides for Optimal Inhibition of Cyclooxygenase-2: Development of a Highly Effective Anti-Inflammatory Agent” (J Med Chem, 2016).
Activity calls are given as the source filed them. The calls are words filed in the database; no cut-off is given here. Residues, ends and D or L forms follow the SMILES beside them.

Assays:
[1] = biological target: Prostaglandin G/H synthase 1 (Homo sapiens) (UniProt P23219); assay: Inhibition of COX1 in healthy human whole blood assessed as calcium ionophore A23187-stimulated TXB2 level at 1 uM preincubated for 60 mins followed by A23187 addition measured after 30 mins by ELISA; type: tissue-based
Summary of the method: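 Fresh venous blood from a healthy volunteer is collected in EDTA. 1 mL samples receive compound, indomethacin or DMSO vehicle (final 1 μM). After 60 min, A23187 is added (final 50 μM). After 30 min, samples are centrifuged at 4 °C and TxB2 in plasma is measured by ELISA, read at 420 nm. Samples are run in duplicate.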

[2] = tested on: Mus musculus; assay: Analgesic activity in Swiss albino mouse assessed as reduction in formalin-induced paw flinches in inflammatory phase at 5 mg/kg, ip dosed 30 mins before formalin injection measured after 15 to 30 mins; type: functional, organism-based
Summary of the method: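 Swiss albino mice of either sex (25-35 g). 20 μL of 2% formalin is injected into the plantar surface of the right hind paw 30 min after treatment. Hind paw flinches are counted for the neurogenic phase (0-5 min) and the inflammatory phase (15-30 min). Results are given as mean ± SEM.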

[3] = tested on: Mus musculus; assay: Analgesic activity in Swiss albino mouse assessed as reduction in capsaicin-induced paw licking at 5 to 10 mg/kg, ip dosed 30 mins before capsaicin injection measured for 10 mins in presence of substance P pre-treated 30 mins before compound dosing; type: functional, organism-based
Summary of the method: (§1)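 Mice of either sex (25-35 g), 5 per group. The modulator is given 30 min before the test compound, and capsaicin 30 min after that: substance P 10 µg/kg, L-arginine 40 mg/kg, L-NAME 20 mg/kg, veratrine 125 µg/kg, A23187 20 µg/kg, glipizide 30 µg/kg. Capsaicin is 1.6 μg in 20 μL intraplantar. Paw lickings are counted for 10 min.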

[4] = tested on: Mus musculus; assay: Analgesic activity in Swiss albino mouse assessed as reduction in capsaicin-induced paw licking at 5 to 10 mg/kg, ip dosed 30 mins before capsaicin injection measured for 10 mins in presence of nitric oxide precursor L-arginine pre-treated 30 mins before compound dosing; type: functional, organism-based; summary of the method: as §1
[5] = tested on: Mus musculus; assay: Analgesic activity in Swiss albino mouse assessed as reduction in capsaicin-induced paw licking at 5 to 10 mg/kg, ip dosed 30 mins before capsaicin injection measured for 10 mins in presence of nitric oxide synthase inhibitor L-NAME pre-treated 30 mins before compound dosing; type: functional, organism-based; summary of the method: as §1
[6] = tested on: Mus musculus; assay: Analgesic activity in Swiss albino mouse assessed as reduction in capsaicin-induced paw licking at 5 to 10 mg/kg, ip dosed 30 mins before capsaicin injection measured for 10 mins in presence of voltage-gated sodium channel opener veratrine pre-treated 30 mins before compound dosing; type: functional, organism-based; summary of the method: as §1
[7] = tested on: Mus musculus; assay: Acute toxicity in Swiss albino mouse assessed as gross behavioral abnormality up to 2000 mg/kg, po administered as single dose through gavage measured continuously for first 4 hrs and periodically for 24 hrs up to 14 days; type: organism-based; conditions: in vivo
Summary of the method: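 Swiss albino mice of either sex (25-35 g), housed at 22 ± 2 °C on a 12 h light/dark cycle. Per OECD 2001 guidance, groups of three received vehicle or 50, 300 or 2000 mg Kg⁻¹ after 4 h fasting. The animals were watched continuously for the first 4 h and then periodically over 24 h for gross behavioural abnormality.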

[8] = biological target: Prostaglandin G/H synthase 1 (Homo sapiens) (UniProt P23219); assay: Binding affinity to COX1 (unknown origin) at 100 uM by isothermal titration calorimetry
Summary of the method: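 Isothermal titration calorimetry in HEPES buffer, pH 7.4. The ligand stock is 100 μM in ethanol/HEPES (1:99). The syringe is stirred at 500 rpm and delivers 19 injections of 2 μL into the enzyme-containing cell at 120 s intervals. Heats from buffer-only control titrations are subtracted. The fit gives Ka, ΔH and ΔS. Run in triplicate.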

Sequence of Prostaglandin G/H synthase 1 (Homo sapiens) (P23219 whole entry): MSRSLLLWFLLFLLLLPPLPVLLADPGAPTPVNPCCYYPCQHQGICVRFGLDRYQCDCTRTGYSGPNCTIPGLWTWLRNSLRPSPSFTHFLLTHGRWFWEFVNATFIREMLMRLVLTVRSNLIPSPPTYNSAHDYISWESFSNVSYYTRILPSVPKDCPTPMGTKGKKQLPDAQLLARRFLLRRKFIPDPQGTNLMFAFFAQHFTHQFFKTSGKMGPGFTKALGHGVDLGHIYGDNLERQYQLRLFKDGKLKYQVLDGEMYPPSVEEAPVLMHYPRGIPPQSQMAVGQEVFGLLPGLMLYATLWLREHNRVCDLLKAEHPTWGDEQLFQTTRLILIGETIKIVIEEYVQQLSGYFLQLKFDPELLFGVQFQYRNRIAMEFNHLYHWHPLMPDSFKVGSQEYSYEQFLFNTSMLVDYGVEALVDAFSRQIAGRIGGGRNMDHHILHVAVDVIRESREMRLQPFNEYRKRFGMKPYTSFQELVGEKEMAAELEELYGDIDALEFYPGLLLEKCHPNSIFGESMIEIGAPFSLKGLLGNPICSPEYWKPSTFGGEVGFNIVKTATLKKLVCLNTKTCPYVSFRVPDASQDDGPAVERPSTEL

## COC(=O)[C@H](CC(C)C)NC(=O)[C@H](Cc1ccccc1)NC(=O)CNC(=O)CN (H-GGFL-OMe)
[1]
  Activity: 5.8 ng/mL
[2]
  Activity: Active
[3]
  Activity: inactive
[4]
  Activity: inactive
[5]
  Activity: Active
[6]
  Activity: Active
[7]
  Activity: Non-toxic
[8]
  Ka: 0.41 ×10³ /M
